In ChEMBL document CHEMBL1781992, “A novel monocarbonyl analogue of curcumin, (1E,4E)-1,5-bis(2,3-dimethoxyphenyl)penta-1,4-dien-3-one, induced cancer cell H460 apoptosis via activation of endoplasmic reticulum stress signaling pathway” (J Med Chem, 2011):
The source made the active and inactive calls. No cut-off for these calls is given here.

Columns and labels:
NCI-H460 [1] = test: Induction of ATF-4 protein expression level in human NCI-H460 cells after 6 hrs by Western blot analysis; format: functional, cell-based
Procedure, shortened: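 H460 cells exposed to 20 μM for varying times, or to a range of concentrations for 6 h. ATF-4 and XBP-1 protein measured by Western blot with actin as loading control.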

NCI-H460 [2] = test: Cytotoxicity against human NCI-H460 cells transfected with lentivirus carrying CHOP siRNA assessed as reduction of cell viability at 10 uM after 24 hrs by CellTiter-Glo analysis; format: functional, cell-based
Procedure, shortened: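 H460 cells infected with lentivirus carrying CHOP siRNA or nonspecific siRNA; 48 h later treated with 10 μM for 24 h. Survival measured with CellTiter-Glo as percent of nontransfected DMSO-treated cells.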

[3] = molecular target: Transcription factor Jun (Homo sapiens) (UniProt P05412); test: Induction of c-Jun phosphorylation in human NCI-H460 cells at 20 uM after 12 hrs by Western blot analysis; format: cell-based
Procedure, shortened: (§1)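 H460 cells cultured in RPMI 1640 with 5% heat-inactivated FBS at 37 C, 10% CO2; exposed to 20 μM for a time course. Lysed at 0 C in Tris-HCl pH 7.4 buffer with NP40, SDS, and protease/phosphatase inhibitors. Phospho-c-Jun detected by Western blot with chemiluminescence, actin as loading control; band density quantified.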

NCI-H460 [4] = test: Cytotoxicity against human NCI-H460 cells assessed as cell viability at 20 uM after 24 hrs by CellTiter-Glo analysis; format: functional; conditions: NCI-H460, 24 h, read-out: Activity
Procedure, shortened: (§2)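 H460 cells (5 × 10^3/well) seeded overnight, then given fresh medium containing compound from DMSO stock (final 5, 10, 20 μM; 2.5–30 μM in the figure) for 24 h. Viability measured with CellTiter-Glo and expressed as percent of vehicle-treated cells; Student's t test.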

NCI-H460 [5] = test: Induction of apoptosis in human NCI-H460 cells assessed as early apoptotic cells at 5 uM after 6 hrs by annexinV-propidium iodide staining based flow cytometric analysis relative to control; format: functional
Procedure, shortened: (§3)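 H460 cells plated for 6 h, then treated with 5, 10 or 20 μM. Cells washed, trypsin-EDTA detached and resuspended in PBS, then stained with annexin V and propidium iodide plus RNase and 0.1% Triton X-100 for 30 min at 37 °C before flow cytometry. Figure legend gives 6 h incubation.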

NCI-H460 [6] = test: Induction of apoptosis in human NCI-H460 cells assessed as late apoptotic cells at 5 uM after 6 hrs by annexinV-propidium iodide staining based flow cytometric analysis relative to control; format: functional; procedure, shortened: as §3
NCI-H460 [7] = test: Cytotoxicity against human NCI-H460 cells assessed as reduction of cell viability at 5 to 30 uM after 24 hrs by CellTiter-Glo analysis; format: functional, cell-based; procedure, shortened: as §2
NCI-H460 [8] = test: Cytotoxicity against human NCI-H460 cells assessed as reduction of cell viability at 5 to 20 uM after 24 hrs by CellTiter-Glo analysis; format: functional, cell-based; procedure, shortened: as §2
NCI-H460 [9] = test: Induction of ATF-4 protein level in human NCI-H460 cells at 20 uM after 6 hrs by Western blot analysis
NCI-H460 [10] = test: Antitumor activity against human NCI-H460 cells xenografted in ip dosed nude Balb/cA mouse assessed as decrease in tumor volume administered qd for 20 days; format: functional, organism-based
Procedure, shortened: (§4)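 BALB/cA nu/nu female athymic mice bearing sc right-flank xenografts (3 × 10^6 H460 cells in PBS); once-daily ip dosing began on day 10, when tumors reached 100–300 mm3. Water-soluble liposome preparation in PBS at 10 or 50 mg/kg; controls received liposome vehicle in PBS. Volume = lw²/2; T/C read on day 22. Seven mice per group, mean ± SD; Student's t test.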

NCI-H460 [11] = test: Induction of apoptosis in human NCI-H460 cells assessed as late apoptotic cells at 20 uM after 6 hrs by annexinV-propidium iodide staining based flow cytometric analysis relative to control; format: functional; procedure, shortened: as §3
NCI-H460 [12] = test: Induction of GRP78 mRNA expression in human NCI-H460 cells after 1 hrs by real time quantitative PCR analysis; format: functional, cell-based
Procedure, shortened: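 H460 cells treated across a concentration range for 1 h. GRP78 mRNA quantified by RT-qPCR, normalized to β-actin and expressed as percent of vehicle.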

NCI-H460 [13] = test: Induction of apoptosis in human NCI-H460 cells after 6 hrs by Flow cytometric analysis; format: functional, cell-based; procedure, shortened: as §3
NCI-H460 [14] = test: Induction of XBP-1 protein level in human NCI-H460 cells at 20 uM after 6 hrs by Western blot analysis
NCI-H460 [15] = test: Induction of apoptosis in human NCI-H460 cells assessed as morphological changes at 5 to 20 uM after 24 hrs by light microscopic analysis; format: functional, cell-based
Procedure, shortened: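 H460 cells treated at 5, 10 or 20 μM for 24 h; morphology imaged by light microscope at 20× magnification.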

NCI-H460 [16] = test: Antitumor activity against human NCI-H460 cells xenografted in nude Balb/cA mouse assessed as decrease in tumor volume at 10 mg/kg, ip qd for 20 days measured on day 22 relative to control; format: functional; design: scale not given: the % may be the effect or the level left; conditions: route intraperitoneal; procedure, shortened: as §4
NCI-H460 [17] = test: Induction of apoptosis in human NCI-H460 cells assessed as non-viable necrotic cells at 5 uM after 6 hrs by annexinV-propidium iodide staining based flow cytometric analysis relative to control; format: functional; procedure, shortened: as §3
NCI-H460 [18] = test: Induction of ATF-4 mRNA expression in human NCI-H460 cells after 3 hrs by real time quantitative PCR analysis
[19] = molecular target: Transcription factor Jun (Homo sapiens) (UniProt P05412); test: Induction of c-Jun phosphorylation in human NCI-H460 cells at 20 uM after 3 hrs by Western blot analysis; format: cell-based; procedure, shortened: as §1
NCI-H460 [20] = test: Induction of apoptosis in human NCI-H460 cells assessed as late apoptotic cells at 10 uM after 6 hrs by annexinV-propidium iodide staining based flow cytometric analysis relative to control; format: functional; procedure, shortened: as §3
NCI-H460 [21] = test: Cytotoxicity against human NCI-H460 cells assessed as reduction of cell survival after 24 hrs by CellTiter-Glo analysis; format: functional, cell-based; procedure, shortened: as §2
NCI-H460 [22] = test: Induction of apoptosis in human NCI-H460 cells at 20 uM after 6 hrs by flow cytometric analysis; format: functional; procedure, shortened: as §3
NCI-H460 [23] = test: Induction of apoptosis in human NCI-H460 cells assessed as early apoptotic cells at 20 uM after 6 hrs by annexinV-propidium iodide staining based flow cytometric analysis relative to control; format: functional; procedure, shortened: as §3
NCI-H460 [24] = test: Increase in p53 expression in human NCI-H460 cells at 20 uM by Western blot analysis; format: functional, cell-based; conditions: TDE = time-dependent effect
Procedure, shortened: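 H460 cells exposed to 20 μM for varying times, or to a range of concentrations for 12 h. Lysates made in Tris-HCl pH 7.4/NaCl/NP40/SDS buffer with protease and phosphatase inhibitors, then probed for p53 by Western blot with chemiluminescent detection; bands quantified by densitometry.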

Mus musculus = test: Toxicity in ICR mouse assessed as mortality at 400 to 800 mg/kg; format: organism-based; design: dose 400-800 mg/kg; conditions: in vivo
NCI-H460 [25] = test: Induction of XBP-1 mRNA expression in human NCI-H460 cells after 3 hrs by real time quantitative PCR analysis
NCI-H460 [26] = test: Induction of GRP78 protein expression in human NCI-H460 cells at 5 to 20 uM after 3 hrs by Western blot analysis; format: functional, cell-based
Procedure, shortened: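 H460 cells treated for 3 h; GRP78 protein detected by Western blot with actin as loading control.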

Sequence of Transcription factor Jun (Homo sapiens) (P05412 whole entry): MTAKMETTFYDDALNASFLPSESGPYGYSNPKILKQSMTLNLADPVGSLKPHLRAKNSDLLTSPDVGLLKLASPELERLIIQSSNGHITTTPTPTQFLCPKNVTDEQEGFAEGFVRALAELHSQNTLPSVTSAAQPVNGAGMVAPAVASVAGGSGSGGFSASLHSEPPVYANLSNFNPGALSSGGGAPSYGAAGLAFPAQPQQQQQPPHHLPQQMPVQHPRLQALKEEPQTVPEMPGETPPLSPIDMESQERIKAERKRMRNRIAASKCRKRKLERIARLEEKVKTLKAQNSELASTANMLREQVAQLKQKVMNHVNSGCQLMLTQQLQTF

COc1cccc(/C=C/C(=O)/C=C/c2cccc(OC)c2OC)c1OC
Activity (NCI-H460 [1]): Dose-dependent effect | Activity (NCI-H460 [2]): inactive | Activity [3]: Active | viability at 20 µM (NCI-H460 [4]): 16% | Activity (NCI-H460 [5]): 7.44% | Activity (NCI-H460 [6]): 2.62% | Activity (NCI-H460 [7]): Active | Activity (NCI-H460 [8]): Active | Activity (NCI-H460 [9]): Active | Activity (NCI-H460 [10]): Dose-dependent effect | Activity (NCI-H460 [11]): 11.56% | Activity (NCI-H460 [12]): Active | Activity (NCI-H460 [13]): Dose-dependent effect | Activity (NCI-H460 [14]): Active | Activity (NCI-H460 [15]): Active | Activity (NCI-H460 [16]): 75.8% | Activity (NCI-H460 [17]): 0.55% | Activity (NCI-H460 [18]): Dose-dependent effect | Activity [19]: Active | Activity (NCI-H460 [20]): 3.3% | Activity (NCI-H460 [21]): Dose-dependent effect | Activity (NCI-H460 [22]): 29.63% | Activity (NCI-H460 [23]): 29.68% | Activity (NCI-H460 [24]): tde | Activity (Mus musculus): Non-toxic | Activity (NCI-H460 [25]): Dose-dependent effect | Activity (NCI-H460 [26]): Active
